Data set [1] can be described thus: melting temperature; fluorescence melt of hairpins on a sequencing array, two-state fit, raised by 9.35 °C to match UV melts. The settings on record: sodium 0.088 M. The method in brief: (§1)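 Hairpins were imaged by Cy3 fluorescence on a sequenced MiSeq flow cell with annealed Cy3 and quencher oligos, in 50 mM Na-HEPES pH 8.0, 25 mM NaCl, in 2.5 °C steps up to 60 °C. Bootstrapped two-state fits of normalised signals gave melting temperature and folding enthalpy. Four replicates were combined by inverse variance, and fitted temperatures were raised by 9.35 °C to match UV melts.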

Data set [2] can be described thus: folding enthalpy; higher = less favourable; fluorescence melt of hairpins on a sequencing array, two-state fit. Conditions: sodium 0.088 M. The method, boiled down:
as §1

Turning to GGGCGGGCGAAAGCCCCC (((..(((....)))))), the Tm in data set [1] amounted to 51.2 °C. For the same sequence, the folding enthalpy in data set [2] was -11.5 kcal/mol.
On to GGGCGTCGAAAGACACCC (((.(((....))).))), for which the Tm in data set [1] stood at 58.9 °C. In addition, the folding enthalpy in data set [2] was -43.8 kcal/mol.
In the case of GGGCGTCGAAAGACTCCC (((.(((....))).))), in data set [1], the Tm is 53.9 °C. The folding enthalpy in data set [2] is -38.3 kcal/mol.
GGGCGTGGAAACGTGCCC ((((..(....)..)))): in data set [1], the Tm came out at 54.4 °C. Moreover, the folding enthalpy in data set [2] is -41.4 kcal/mol.
As to GGGCTAACGAAAGTTCCC (((..(((....)))))), the Tm in data set [1] was determined as 34.9 °C. The folding enthalpy in data set [2] was -16.7 kcal/mol.
Turning to GGGCTACGAAAGTACCCC (((.(((....))).))), the Tm in data set [1] amounted to 49.4 °C. Further, in data set [2], the folding enthalpy is -17.5 kcal/mol.
In the case of GGGCTATCGAAAGATCCC (((..(((....)))))), the Tm in data set [1] is 31.9 °C. In data set [2], the folding enthalpy is -22 kcal/mol.
For GGGCTCCGAAAGGACCC (((.(((....)))))), the Tm in data set [1] amounted to 57.4 °C. In addition, the folding enthalpy in data set [2] is -30.1 kcal/mol.
For the sequence GGGCTCGAAAGAGACCCC ((((((....)))..))), the Tm in data set [1] is 63.8 °C. For the same sequence, the folding enthalpy in data set [2] was -12.7 kcal/mol.
For GGGCTCGAAAGAGATCCC ((((((....)))..))), the Tm in data set [1] was found to be 47.8 °C. Further, the folding enthalpy in data set [2] was -18.9 kcal/mol.
In the same order, the values of GGGCTCGAAAGAGGGCCC ((((((....)))..))) are 54.6 °C and -39.4 kcal/mol.
In the same order, the values of GGGCTCGAAAGAGGTCCC ((((((....)))..))) are 48.2 °C and -17.1 kcal/mol.
In the same order, the values of GGGCTCGAAAGAGTCCC ((((((....))).))) are 63.1 °C and -26.1 kcal/mol.
For GGGCTCGCGAAAGCGCCC (((..(((....)))))), in data set [1], the Tm was determined as 56.5 °C. Further, the folding enthalpy in data set [2] is -15.7 kcal/mol.
For GGGCTCGGAAACGAGCTC (.(((((....))))).), in data set [1], the Tm came out at 62.9 °C. Moreover, the folding enthalpy in data set [2] was -15 kcal/mol.
In the same order, the values of GGGCTTGGAAACAAACCC (((.(((....))).))) are 43.8 °C and -32.8 kcal/mol.
In the case of GGGCTTGGAAACAAGCTC (.(((((....))))).), the Tm in data set [1] is 54.9 °C. In addition, the folding enthalpy in data set [2] is -31.2 kcal/mol.
Turning to GGGCTTGGAAACAGGCCC ((((.((....)).)))), in data set [1], the Tm turned out to be 59.1 °C. In addition, the folding enthalpy in data set [2] was -43.9 kcal/mol.
For the sequence GGGGAACCGAAAGGTCCC (((..(((....)))))), the Tm in data set [1] amounted to 55.6 °C. For the same sequence, in data set [2], the folding enthalpy was -17.3 kcal/mol.
Consider GGGGAAGGAAACTTCCTC (.(((((....))))).), for which the Tm in data set [1] was found to be 46.8 °C. For the same sequence, the folding enthalpy in data set [2] is -21.6 kcal/mol.
In the same order, the values of GGGGAAGGAAACTTTCCC (((.(((....))).))) are 48.3 °C and -29 kcal/mol.
As for GGGGACGAAAGTCACCCC ((((((....)))..))), the Tm in data set [1] is 63.3 °C. Further, in data set [2], the folding enthalpy was -12.7 kcal/mol.
On to GGGGACGAAAGTCCGCCC ((((((....)))..))), for which the Tm in data set [1] came out at 52.2 °C. Besides, the folding enthalpy in data set [2] is -11.5 kcal/mol.
Take GGGGACGAAAGTCTACCC ((((((....)))..))): in data set [1], the Tm amounted to 47.2 °C. Also, the folding enthalpy in data set [2] was -17.9 kcal/mol.
Take GGGGAGCGAAAGCTGCCC (((.(((....))).))): in data set [1], the Tm was determined as 68.8 °C. Also, the folding enthalpy in data set [2] was -23.8 kcal/mol.
With GGGGAGCGAAAGCTTCCC (((.(((....))).))), the Tm in data set [1] amounted to 68.2 °C. Moreover, in data set [2], the folding enthalpy is -36.5 kcal/mol.
For GGGGATACGAAAGTACCC (((..(((....)))))), in data set [1], the Tm was 49.2 °C. In addition, the folding enthalpy in data set [2] was -24.2 kcal/mol.
In the same order, the values of GGGGATCCGAAAGGACCC (((..(((....)))))) are 53.9 °C and -36.7 kcal/mol.
As to GGGGATGGAAACATCCTC (.(((((....))))).), in data set [1], the Tm worked out at 52.4 °C. The folding enthalpy in data set [2] was -24.4 kcal/mol.
As to GGGGATGGAAACATCTCC ((.((((....)))).)), the Tm in data set [1] came to 50.3 °C. Besides, in data set [2], the folding enthalpy is -32.1 kcal/mol.
GGGGATGGAAACGTCCCC (((((.(....).))))): in data set [1], the Tm stood at 56.1 °C. Further, the folding enthalpy in data set [2] is -48.9 kcal/mol.
As to GGGGCACCGAAAGGTCCC (((..(((....)))))), the Tm in data set [1] was 53.1 °C. Besides, the folding enthalpy in data set [2] is -25.9 kcal/mol.
Consider GGGGCAGGAAACCGCCCC (((((.(....).))))), for which the Tm in data set [1] worked out at 63.8 °C. Besides, in data set [2], the folding enthalpy was -30.3 kcal/mol.
Consider GGGGCATCGAAAGATCCC (((..(((....)))))), for which the Tm in data set [1] is 48.4 °C. The folding enthalpy in data set [2] was -21.9 kcal/mol.
In the same order, the values of GGGGCCGAAAGGCGACCC ((((((....)))..))) are 55.9 °C and -15.9 kcal/mol.
On to GGGGCCGAAAGGCGTCCC ((((((....)))..))), for which the Tm in data set [1] worked out at 53.5 °C. Besides, the folding enthalpy in data set [2] is -13.5 kcal/mol.

(Values after the array DNA melting data of Ke et al. (doi:10.1101/2024.01.08.574731).)
